The source made the active and inactive calls. No cut-off for these calls is given here.
How the values were obtained:
Pseudomonas aeruginosa = experiment: Antibacterial activity against […] Pseudomonas aeruginosa ATCC 27853 at 100 ug/disk by standard disk assay; type: functional; conditions: read-out: IZ
In short: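 Disk diffusion on agar; compounds loaded onto 6 mm paper disks at 100 µg/disk and placed on the plate surface. Plates incubated at 37 °C for 24 h, then zone of inhibition recorded in mm. Ciprofloxacin at 100 µg/disk served as reference.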

Aspergillus fumigatus = experiment: Antifungal activity against Aspergillus fumigatus ATCC 10894 at 100 ug/disk by standard disk assay; type: functional, organism-based
In short: (§1)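 Paper disks (6 mm diameter) carrying 100 µg of test compound placed on the agar surface. Plates kept at 25 °C for 48 h and checked for a zone of inhibition.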

Streptococcus mutans = experiment: Antibacterial activity against Streptococcus mutans ATCC 25175 at 100 ug/disk by standard disk assay; type: functional, organism-based
In short: (§2)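 Test compound loaded onto 6 mm paper disks at 100 µg/disk and laid on the agar surface. Plates incubated at 37 °C for 24 h, then scored for a zone of inhibition.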

Geotrichum candidum = experiment: Antifungal activity against Geotrichum candidum AS2.498 at 100 ug/disk by standard disk assay; type: functional, organism-based; in short: as §1
Staphylococcus aureus = experiment: Antibacterial activity against Staphylococcus aureus ATCC 6538 at 100 ug/disk by standard disk assay; type: functional, organism-based; in short: as §2
Enterococcus faecalis = experiment: Antibacterial activity against Enterococcus faecalis ATCC 19433 at 100 ug/disk by standard disk assay; type: functional, organism-based; in short: as §2
Micrococcus luteus = experiment: Antibacterial activity against Sarcina lutea CMCC B28001 at 100 ug/disk by standard disk assay; type: functional, organism-based; in short: as §2
Candida albicans = experiment: Antifungal activity against Candida albicans ATCC 10231 at 100 ug/disk by standard disk assay; type: functional, organism-based; in short: as §1
Lactococcus lactis = experiment: Antibacterial activity against Lactococcus lactis PCM 2379 at 100 ug/disk by standard disk assay; type: functional; conditions: read-out: IZ; in short: as §2

Row | Compound | zone of inhibition at 100 µg/disc (Pseudomonas aeruginosa) [mm] | Activity (Aspergillus fumigatus) | Activity (Streptococcus mutans) | Activity (Geotrichum candidum) | Activity (Staphylococcus aureus) | Activity (Enterococcus faecalis) | Activity (Micrococcus luteus) | Activity (Candida albicans) | zone of inhibition at 100 µg/disc (Lactococcus lactis) [mm]
1 | O=C(O)c1cn(C2CC2)c2cc(N3CCNCC3)c(F)cc2c1=O [CIPROFLOXACIN] | 22 | – | – | – | – | – | – | – | –
2 | O[C@@H]1C=C[C@H](O)[C@@H]2[C@@H]1C1(C=C[C@@H]2O)Oc2cccc3cccc(c23)O1 [DECASPIRONE F] | 8 | inactive | inactive | inactive | inactive | inactive | inactive | inactive | –
3 | O=C1CC[C@@H](O)[C@@H]2[C@@H]1[C@@H](O)C=CC21Oc2cccc3cccc(c23)O1 [DECASPIRONE G] | 8 | inactive | inactive | inactive | inactive | inactive | inactive | inactive | 12
4 | O[C@H]1[C@@H]2[C@H]([C@@H](O)C=CC23Oc2cccc4cccc(c24)O3)[C@@H](O)C[C@@H]1O [DECASPIRONE H] | 8 | inactive | inactive | inactive | inactive | inactive | inactive | inactive | –
5 | O=C1CCC(O)c2c(Oc3cccc4cccc(O)c34)cccc21 (centres undefined) [DECASPIRONE I] | 8 | inactive | inactive | inactive | inactive | inactive | inactive | inactive | –
